Converted amounts (≈) assume the structure as drawn.
Tests used:
Format in all cases: functional
Staphylococcus aureus [1] = assay: Antibacterial activity against vancomycin-susceptible Staphylococcus aureus after 24 hrs by modified broth macrodilution method
Summary of the method: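 MICs determined in recent clinical MRSA isolates by a modified broth macrodilution method per CLSI recommendations, with 24 h incubation. Daptomycin tests used Mueller-Hinton broth supplemented with calcium. Value is the lowest inhibitory drug concentration.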

Staphylococcus aureus [2] = assay: Antibacterial activity against vancomycin-intermediate Staphylococcus aureus after 24 hrs by modified broth macrodilution method
Summary of the method: (§1)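 MIC read after 24 h incubation by modified broth macrodilution, validated per CLSI recommendations, against recent clinical MRSA isolates (hospital- and community-acquired, hVISA, VISA, VRSA). Daptomycin tests ran in Mueller-Hinton broth with added calcium.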

Staphylococcus aureus [3] = assay: Antibacterial activity against vancomycin-hetero-intermediate Staphylococcus aureus after 24 hrs by modified broth macrodilution method; summary of the method: as §1
Staphylococcus aureus [4] = assay: Antibacterial activity against vancomycin-resistant Staphylococcus aureus after 24 hrs by modified broth macrodilution method; summary of the method: as §1
Staphylococcus aureus [5] = assay: Antibacterial activity against vancomycin-resistant Staphylococcus aureus isolate 557 after 24 hrs by modified broth macrodilution method; conditions: isolate 557, 24 h; summary of the method: as §1
Staphylococcus aureus [6] = assay: Antibacterial activity against vancomycin-resistant Staphylococcus aureus isolate 509 after 24 hrs by modified broth macrodilution method; conditions: isolate 509, 24 h; summary of the method: as §1
Staphylococcus aureus [7] = assay: Antibacterial activity against vancomycin-resistant Staphylococcus aureus isolate 1263 after 24 hrs by modified broth macrodilution method; conditions: isolate 1263, 24 h; summary of the method: as §1
Staphylococcus aureus [8] = assay: Antibacterial activity against vancomycin-resistant Staphylococcus aureus isolate 1264 after 24 hrs by modified broth macrodilution method; conditions: isolate 1264, 24 h; summary of the method: as §1
Staphylococcus aureus [9] = assay: Antibacterial activity against vancomycin-hetero-intermediate Staphylococcus aureus isolate 618 after 24 hrs by modified broth macrodilution method; conditions: isolate 618, 24 h; summary of the method: as §1
Staphylococcus aureus [10] = assay: Antibacterial activity against vancomycin-hetero-intermediate Staphylococcus aureus isolate 873 after 24 hrs by modified broth macrodilution method; conditions: isolate 873, 24 h; summary of the method: as §1
Staphylococcus aureus [11] = assay: Antibacterial activity against vancomycin-intermediate Staphylococcus aureus isolate 555 after 24 hrs by modified broth macrodilution method; conditions: isolate 555, 24 h; summary of the method: as §1
Staphylococcus aureus [12] = assay: Antibacterial activity against vancomycin-intermediate Staphylococcus aureus isolate 1287 after 24 hrs by modified broth macrodilution method; conditions: isolate 1287, 24 h; summary of the method: as §1
Staphylococcus aureus [13] = assay: Antibacterial activity against vancomycin-intermediate Staphylococcus aureus isolate 770 after 24 hrs by modified broth macrodilution method; conditions: isolate 770, 24 h; summary of the method: as §1
Staphylococcus aureus [14] = assay: Antibacterial activity against vancomycin-intermediate Staphylococcus aureus isolate 1008 after 24 hrs by modified broth macrodilution method; conditions: isolate 1008, 24 h; summary of the method: as §1
Staphylococcus aureus [15] = assay: Antibacterial activity against vancomycin-intermediate Staphylococcus aureus isolate 1009 after 24 hrs by modified broth macrodilution method; conditions: isolate 1009, 24 h; summary of the method: as §1
Staphylococcus aureus [16] = assay: Antibacterial activity against vancomycin-intermediate Staphylococcus aureus isolate 1010 after 24 hrs by modified broth macrodilution method; conditions: isolate 1010, 24 h; summary of the method: as §1
Staphylococcus aureus [17] = assay: Antibacterial activity against vancomycin-intermediate Staphylococcus aureus isolate 1011 after 24 hrs by modified broth macrodilution method; conditions: isolate 1011, 24 h; summary of the method: as §1
Staphylococcus aureus [18] = assay: Antibacterial activity against vancomycin-intermediate Staphylococcus aureus isolate 1012 after 24 hrs by modified broth macrodilution method; conditions: isolate 1012, 24 h; summary of the method: as §1
Staphylococcus aureus [19] = assay: Antibacterial activity against vancomycin-intermediate Staphylococcus aureus isolate 1013 after 24 hrs by modified broth macrodilution method; conditions: isolate 1013, 24 h; summary of the method: as §1
Staphylococcus aureus [20] = assay: Antibacterial activity against vancomycin-intermediate Staphylococcus aureus isolate 1014 after 24 hrs by modified broth macrodilution method; conditions: isolate 1014, 24 h; summary of the method: as §1
Staphylococcus aureus [21] = assay: Antibacterial activity against vancomycin-intermediate Staphylococcus aureus isolate 1015 after 24 hrs by modified broth macrodilution method; conditions: isolate 1015, 24 h; summary of the method: as §1
Staphylococcus aureus [22] = assay: Antibacterial activity against vancomycin-intermediate Staphylococcus aureus isolate 1016 after 24 hrs by modified broth macrodilution method; conditions: isolate 1016, 24 h; summary of the method: as §1
Staphylococcus aureus [23] = assay: Antibacterial activity against vancomycin-intermediate Staphylococcus aureus isolate 1017 after 24 hrs by modified broth macrodilution method; conditions: isolate 1017, 24 h; summary of the method: as §1
Staphylococcus aureus [24] = assay: Antibacterial activity against vancomycin-intermediate Staphylococcus aureus isolate 511 after 24 hrs by modified broth macrodilution method; conditions: isolate 511, 24 h; summary of the method: as §1
Staphylococcus aureus [25] = assay: Antibacterial activity against vancomycin-intermediate Staphylococcus aureus isolate 1003 after 24 hrs by modified broth macrodilution method; conditions: isolate 1003, 24 h; summary of the method: as §1
Staphylococcus aureus [26] = assay: Antibacterial activity against vancomycin-intermediate Staphylococcus aureus isolate 1004 after 24 hrs by modified broth macrodilution method; conditions: isolate 1004, 24 h; summary of the method: as §1
Staphylococcus aureus [27] = assay: Antibacterial activity against vancomycin-intermediate Staphylococcus aureus isolate 1005 after 24 hrs by modified broth macrodilution method; conditions: isolate 1005, 24 h; summary of the method: as §1
Staphylococcus aureus [28] = assay: Antibacterial activity against vancomycin-intermediate Staphylococcus aureus isolate 1006 after 24 hrs by modified broth macrodilution method; conditions: isolate 1006, 24 h; summary of the method: as §1
Staphylococcus aureus [29] = assay: Antibacterial activity against vancomycin-intermediate Staphylococcus aureus isolate 1984 after 24 hrs by modified broth macrodilution method; conditions: isolate 1984, 24 h; summary of the method: as §1
Staphylococcus aureus [30] = assay: Antibacterial activity against vancomycin-intermediate Staphylococcus aureus isolate 1007 after 24 hrs by modified broth macrodilution method; conditions: isolate 1007, 24 h; summary of the method: as §1
Staphylococcus aureus [31] = assay: Antibacterial activity against methicillin-resistant Staphylococcus aureus isolate 2003 after 24 hrs by modified broth macrodilution method; conditions: isolate 2003, 24 h; summary of the method: as §1
Staphylococcus aureus [32] = assay: Antibacterial activity against hospital-acquired methicillin-resistant Staphylococcus aureus isolate 1743 after 24 hrs by modified broth macrodilution method; conditions: isolate 1743, 24 h; summary of the method: as §1
Staphylococcus aureus [33] = assay: Antibacterial activity against hospital-acquired methicillin-resistant Staphylococcus aureus isolate 1751 after 24 hrs by modified broth macrodilution method; conditions: isolate 1751, 24 h; summary of the method: as §1
Staphylococcus aureus [34] = assay: Antibacterial activity against hospital-acquired methicillin-resistant Staphylococcus aureus isolate 1766 after 24 hrs by modified broth macrodilution method; conditions: isolate 1766, 24 h; summary of the method: as §1
Staphylococcus aureus [35] = assay: Antibacterial activity against hospital-acquired methicillin-resistant Staphylococcus aureus isolate 1776 after 24 hrs by modified broth macrodilution method; conditions: isolate 1776, 24 h; summary of the method: as §1
Staphylococcus aureus [36] = assay: Antibacterial activity against hospital-acquired methicillin-resistant Staphylococcus aureus isolate 1806 after 24 hrs by modified broth macrodilution method; conditions: isolate 1806, 24 h; summary of the method: as §1
Staphylococcus aureus [37] = assay: Antibacterial activity against hospital-acquired methicillin-resistant Staphylococcus aureus isolate 1808 after 24 hrs by modified broth macrodilution method; conditions: isolate 1808, 24 h; summary of the method: as §1
Staphylococcus aureus [38] = assay: Antibacterial activity against hospital-acquired methicillin-resistant Staphylococcus aureus isolate 1838 after 24 hrs by modified broth macrodilution method; conditions: isolate 1838, 24 h; summary of the method: as §1
Staphylococcus aureus [39] = assay: Antibacterial activity against hospital-acquired methicillin-resistant Staphylococcus aureus isolate 1851 after 24 hrs by modified broth macrodilution method; conditions: isolate 1851, 24 h; summary of the method: as §1
Staphylococcus aureus [40] = assay: Antibacterial activity against hospital-acquired methicillin-resistant Staphylococcus aureus isolate 1867 after 24 hrs by modified broth macrodilution method; conditions: isolate 1867, 24 h; summary of the method: as §1
Staphylococcus aureus [41] = assay: Antibacterial activity against community-acquired methicillin-resistant panton-valentine leukocidin-positive Staphylococcus aureus isolate 1468 after 24 hrs by modified broth macrodilution method; conditions: isolate 1468, 24 h; summary of the method: as §1
Staphylococcus aureus [42] = assay: Antibacterial activity against community-acquired methicillin-resistant panton-valentine leukocidin-positive Staphylococcus aureus isolate 1469 after 24 hrs by modified broth macrodilution method; conditions: isolate 1469, 24 h; summary of the method: as §1
Staphylococcus aureus [43] = assay: Antibacterial activity against community-acquired methicillin-resistant panton-valentine leukocidin-positive Staphylococcus aureus isolate 815 after 24 hrs by modified broth macrodilution method; conditions: isolate 815, 24 h; summary of the method: as §1
Staphylococcus aureus [44] = assay: Antibacterial activity against community-acquired methicillin-resistant panton-valentine leukocidin-positive Staphylococcus aureus isolate 950 after 24 hrs by modified broth macrodilution method; conditions: isolate 950, 24 h; summary of the method: as §1
Staphylococcus aureus [45] = assay: Antibacterial activity against community-acquired methicillin-resistant panton-valentine leukocidin-positive Staphylococcus aureus isolate 1471 after 24 hrs by modified broth macrodilution method; conditions: isolate 1471, 24 h; summary of the method: as §1
Staphylococcus aureus [46] = assay: Antibacterial activity against community-acquired methicillin-resistant panton-valentine leukocidin-positive Staphylococcus aureus isolate 1472 after 24 hrs by modified broth macrodilution method; conditions: isolate 1472, 24 h; summary of the method: as §1
Staphylococcus aureus [47] = assay: Antibacterial activity against community-acquired methicillin-resistant panton-valentine leukocidin-positive Staphylococcus aureus isolate 593 after 24 hrs by modified broth macrodilution method; conditions: isolate 593, 24 h; summary of the method: as §1
Staphylococcus aureus [48] = assay: Antibacterial activity against community-acquired methicillin-resistant panton-valentine leukocidin-positive Staphylococcus aureus isolate 693 after 24 hrs by modified broth macrodilution method; conditions: isolate 693, 24 h; summary of the method: as §1
Staphylococcus aureus [49] = assay: Antibacterial activity against community-acquired methicillin-resistant panton-valentine leukocidin-positive Staphylococcus aureus isolate 813 after 24 hrs by modified broth macrodilution method; conditions: isolate 813, 24 h; summary of the method: as §1
Staphylococcus aureus [50] = assay: Antibacterial activity against community-acquired methicillin-resistant panton-valentine leukocidin-negative Staphylococcus aureus isolate 1470 after 24 hrs by modified broth macrodilution method; conditions: isolate 1470, 24 h; summary of the method: as §1
Staphylococcus aureus [51] = assay: Antibacterial activity against vancomycin-resistant Staphylococcus aureus isolate 510 after 24 hrs by modified broth macrodilution method; conditions: isolate 510, 24 h; summary of the method: as §1

## Nc1nc(/C(=N/O)C(=O)N[C@@H]2C(=O)N3C(C(=O)O)=C(/C=C4\CCN([C@@H]5CCNC5)C4=O)CS[C@H]23)ns1 [CEFTOBIPROLE]
Staphylococcus aureus [1]
  MIC: 0.5 µg/mL (≈ 0.935 µM)
Staphylococcus aureus [2]
  MIC: 0.5 µg/mL (≈ 0.935 µM)
Staphylococcus aureus [3]
  MIC: 2 µg/mL (≈ 3.74 µM)
Staphylococcus aureus [4]
  MIC: 0.5 µg/mL (≈ 0.935 µM)
Staphylococcus aureus [5]
  MIC: 1 µg/mL (≈ 1.87 µM)
Staphylococcus aureus [6]
  MIC: 2 µg/mL (≈ 3.74 µM)
Staphylococcus aureus [7]
  MIC: 2 µg/mL (≈ 3.74 µM)
Staphylococcus aureus [8]
  MIC: 0.5 µg/mL (≈ 0.935 µM)
Staphylococcus aureus [9]
  MIC: 2 µg/mL (≈ 3.74 µM)
Staphylococcus aureus [10]
  MIC: 2 µg/mL (≈ 3.74 µM)
Staphylococcus aureus [11]
  MIC: 1 µg/mL (≈ 1.87 µM)
Staphylococcus aureus [12]
  MIC: 0.5 µg/mL (≈ 0.935 µM)
Staphylococcus aureus [13]
  MIC: 2 µg/mL (≈ 3.74 µM)
Staphylococcus aureus [14]
  MIC: 2 µg/mL (≈ 3.74 µM)
Staphylococcus aureus [15]
  MIC: 2 µg/mL (≈ 3.74 µM)
Staphylococcus aureus [16]
  MIC: 2 µg/mL (≈ 3.74 µM)
Staphylococcus aureus [17]
  MIC: 4 µg/mL (≈ 7.48 µM)
Staphylococcus aureus [18]
  MIC: 4 µg/mL (≈ 7.48 µM)
Staphylococcus aureus [19]
  MIC: 2 µg/mL (≈ 3.74 µM)
Staphylococcus aureus [20]
  MIC: 2 µg/mL (≈ 3.74 µM)
Staphylococcus aureus [21]
  MIC: 1 µg/mL (≈ 1.87 µM)
Staphylococcus aureus [22]
  MIC: 4 µg/mL (≈ 7.48 µM)
Staphylococcus aureus [23]
  MIC: 2 µg/mL (≈ 3.74 µM)
Staphylococcus aureus [24]
  MIC: 2 µg/mL (≈ 3.74 µM)
Staphylococcus aureus [25]
  MIC: 2 µg/mL (≈ 3.74 µM)
Staphylococcus aureus [26]
  MIC: 1 µg/mL (≈ 1.87 µM)
Staphylococcus aureus [27]
  MIC: 1 µg/mL (≈ 1.87 µM)
Staphylococcus aureus [28]
  MIC: 2 µg/mL (≈ 3.74 µM)
Staphylococcus aureus [29]
  MIC: 2 µg/mL (≈ 3.74 µM)
Staphylococcus aureus [30]
  MIC: 1 µg/mL (≈ 1.87 µM)
Staphylococcus aureus [31]
  MIC: 2 µg/mL (≈ 3.74 µM)
Staphylococcus aureus [32]
  MIC: 2 µg/mL (≈ 3.74 µM)
Staphylococcus aureus [33]
  MIC: 1 µg/mL (≈ 1.87 µM)
Staphylococcus aureus [34]
  MIC: 2 µg/mL (≈ 3.74 µM)
Staphylococcus aureus [35]
  MIC: 2 µg/mL (≈ 3.74 µM)
Staphylococcus aureus [36]
  MIC: 1 µg/mL (≈ 1.87 µM)
Staphylococcus aureus [37]
  MIC: 1 µg/mL (≈ 1.87 µM)
Staphylococcus aureus [38]
  MIC: 2 µg/mL (≈ 3.74 µM)
Staphylococcus aureus [39]
  MIC: 1 µg/mL (≈ 1.87 µM)
Staphylococcus aureus [40]
  MIC: 2 µg/mL (≈ 3.74 µM)
Staphylococcus aureus [41]
  MIC: 1 µg/mL (≈ 1.87 µM)
Staphylococcus aureus [42]
  MIC: 1 µg/mL (≈ 1.87 µM)
Staphylococcus aureus [43]
  MIC: 0.5 µg/mL (≈ 0.935 µM)
Staphylococcus aureus [44]
  MIC: 1 µg/mL (≈ 1.87 µM)
Staphylococcus aureus [45]
  MIC: 1 µg/mL (≈ 1.87 µM)
Staphylococcus aureus [46]
  MIC: 1 µg/mL (≈ 1.87 µM)
Staphylococcus aureus [47]
  MIC: 1 µg/mL (≈ 1.87 µM)
Staphylococcus aureus [48]
  MIC: 1 µg/mL (≈ 1.87 µM)
Staphylococcus aureus [49]
  MIC: 1 µg/mL (≈ 1.87 µM)
Staphylococcus aureus [50]
  MIC: 2 µg/mL (≈ 3.74 µM)
Staphylococcus aureus [51]
  MIC: 1 µg/mL (≈ 1.87 µM)

Reference: ChEMBL document CHEMBL1255424, “Antistaphylococcal activity of ACHN-490 tested alone and in combination with other agents by time-kill assay” (2010)
